According to ChEMBL document CHEMBL1149562, “Identification and optimization of novel 1,3,4-oxadiazole EP1 receptor antagonists” (Bioorg Med Chem Lett, 2007):

What follows are compounds tested against T1, Prostaglandin E2 receptor EP1 subtype (Homo sapiens, UniProt P34995) (assay: Displacement of [3H]PGE2 from human recombinant EP1 receptor expressed in CHO cell membrane). Conditions: read-out: IC50.
T1 sequence (P34995 whole entry): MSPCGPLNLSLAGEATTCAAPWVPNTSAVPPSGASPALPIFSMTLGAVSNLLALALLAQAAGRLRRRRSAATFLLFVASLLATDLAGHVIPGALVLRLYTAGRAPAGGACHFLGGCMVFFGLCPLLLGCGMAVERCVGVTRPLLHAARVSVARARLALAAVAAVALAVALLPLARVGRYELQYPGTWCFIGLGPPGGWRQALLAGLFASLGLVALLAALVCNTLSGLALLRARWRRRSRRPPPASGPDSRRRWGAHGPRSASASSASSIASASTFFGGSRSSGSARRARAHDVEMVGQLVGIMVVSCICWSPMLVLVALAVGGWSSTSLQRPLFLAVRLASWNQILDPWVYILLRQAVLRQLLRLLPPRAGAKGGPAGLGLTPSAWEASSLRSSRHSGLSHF
Format: cell membranes
In short: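 Radioligand binding using [3H]-PGE2 on membranes of CHO cells expressing recombinant human EP1 receptor; affinity expressed as pIC50. Values are means of at least three experiments.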

Compound | IC50
CCc1ccccc1N(Cc1nnc(Cc2ccc(OC)cc2)o1)S(=O)(=O)c1ccc(C)cc1 | 126 nM
CCc1ccccc1N(CC(=O)NCc1ccc(OC)cc1)S(=O)(=O)c1ccc(C)cc1 | 25 nM
CCc1ccccc1N(CC(=O)OCc1ccc(OC)cc1)S(=O)(=O)c1ccc(C)cc1 | 63 nM

Same assay, conditions: read-out: Log IC50 (converted)

Compound | IC50
Cc1ccc(S(=O)(=O)N(CC(=O)NCCc2ccc(Cl)cc2)c2ccccc2C)cc1 | 251 nM
CCOc1ccc(Cc2nnc(CN(c3cccc(Cl)c3C)S(=O)(=O)c3ccc(C)cc3)o2)cc1 | 3.98 nM
CCc1ccccc1N(Cc1nnc(Cc2ccccc2)o1)S(=O)(=O)c1ccc(C)cc1 | 1000 nM
CCOc1ccc(Cc2nnc(CN(c3ccccc3CC)S(=O)(=O)c3ccc(C)cc3)o2)cc1 | 126 nM
COc1ccc(Cc2nnc(CN(c3cccc(C(F)(F)F)c3C)S(=O)(=O)c3ccc(C)cc3)o2)cc1 | 63.1 nM
Cc1ccc(S(=O)(=O)N(Cc2nnc(Cc3ccc(C(F)(F)F)cc3)o2)c2cccc(Cl)c2C)cc1 | 50.1 nM
Cc1ccc(S(=O)(=O)N(Cc2nnc(Cc3ccccc3Cl)o2)c2cccc(Cl)c2C)cc1 | 79.4 nM
Cc1ccc(S(=O)(=O)N(Cc2nnc(Cc3cccc(Cl)c3)o2)c2cccc(Cl)c2C)cc1 | 158 nM
Cc1ccc(S(=O)(=O)N(Cc2nnc(Cc3c(Cl)cccc3Cl)o2)c2cccc(Cl)c2C)cc1 | 63.1 nM
Cc1ccc(S(=O)(=O)N(Cc2nnc(Cc3ccc(Cl)cc3Cl)o2)c2cccc(Cl)c2C)cc1 | 63.1 nM
COc1ccc(Nc2nnc(CN(c3cccc(Cl)c3Cl)S(=O)(=O)c3ccc(C(F)(F)F)cc3)o2)cc1 | 7.94 nM
COc1ccc(Cc2nnc(CN(c3cccc(Cl)c3Cl)S(=O)(=O)c3ccc(Cl)cc3)o2)cc1 | 20 nM
CCc1ccccc1N(Cc1nnc(COc2ccc(OC)cc2)o1)S(=O)(=O)c1ccc(C)cc1 | 25.1 nM
CCc1ccccc1N(Cc1nnc(CNc2ccc(OC)cc2)o1)S(=O)(=O)c1ccc(C)cc1 | 501 nM
CCOc1ccc(Cc2nnc(CN(c3cccc(Cl)c3Cl)S(=O)(=O)c3ccc(C(F)(F)F)cc3)o2)cc1 | 2.51 nM
COc1ccc(NCc2nnc(CN(c3cccc(Cl)c3C)S(=O)(=O)c3ccc(C)cc3)o2)cc1 | 20 nM
COc1ccc(Nc2nnc(CN(c3cccc(Cl)c3C)S(=O)(=O)c3ccc(C)cc3)o2)cc1 | 31.6 nM
Cc1ccc(S(=O)(=O)N(Cc2nnc(Cc3ccccc3F)o2)c2cccc(Cl)c2C)cc1 | 501 nM
CCc1ccccc1N(CC(=O)NCCc1ccc(OC)c(OC)c1)S(=O)(=O)c1ccc(C)cc1 | 7.94 nM
CCc1ccccc1N(Cc1nnc(Oc2ccc(OC)cc2)o1)S(=O)(=O)c1ccc(C)cc1 | > 1000 nM
COc1ccc(Nc2nnc(CN(c3cccc(Cl)c3Cl)S(=O)(=O)c3ccc(C)cc3)o2)cc1 | 39.8 nM
Cc1ccc(S(=O)(=O)N(Cc2nnc(Cc3ccc(F)cc3)o2)c2cccc(Cl)c2C)cc1 | 200 nM
COc1ccc(Cc2nnc(CN(c3cccc(Cl)c3C)S(=O)(=O)c3ccc(C)cc3)o2)cc1 | 6.31 nM
COc1ccc(Cc2nnc(CN(c3cccc(Cl)c3Cl)S(=O)(=O)c3ccc(C)cc3)o2)cc1 | 7.94 nM
Cc1ccc(S(=O)(=O)N(Cc2nnc(Cc3cccc(F)c3)o2)c2cccc(Cl)c2C)cc1 | 316 nM
CCc1ccccc1N(Cc1nnc(Cc2ccc(Cl)cc2)o1)S(=O)(=O)c1ccc(C)cc1 | 398 nM
Cc1ccc(S(=O)(=O)N(Cc2nnc(Cc3ccc(N(C)C)cc3)o2)c2cccc(Cl)c2C)cc1 | 12.6 nM
CCOc1ccc(Cc2nnc(CN(c3cccc(Cl)c3Cl)S(=O)(=O)c3ccc(C)cc3)o2)cc1 | 6.31 nM

Each compound was assayed against T1, Prostaglandin E2 receptor EP1 subtype (assay: Antagonist activity at human recombinant EP1 receptor expressed in CHO cells assessed as inhibition of PGE2-induced calcium mobilization by FLIPR). Conditions: not given.
Format: functional, cell-based
In short: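 Functional antagonism in CHO cells expressing recombinant human EP1 receptor; blockade of PGE2-driven intracellular Ca2+ mobilization read by FLIPR, reported as pKi. Values are means of at least three experiments, with some from two.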

Compound | Ki
CCOc1ccc(Cc2nnc(CN(c3cccc(Cl)c3C)S(=O)(=O)c3ccc(C)cc3)o2)cc1 | 50.1 nM
CCc1ccccc1N(Cc1nnc(Cc2ccccc2)o1)S(=O)(=O)c1ccc(C)cc1 | 398 nM
CCc1ccccc1N(Cc1nnc(Cc2ccc(OC)cc2)o1)S(=O)(=O)c1ccc(C)cc1 | 631 nM
CCOc1ccc(Cc2nnc(CN(c3ccccc3CC)S(=O)(=O)c3ccc(C)cc3)o2)cc1 | 39.8 nM
COc1ccc(Cc2nnc(CN(c3cccc(C(F)(F)F)c3C)S(=O)(=O)c3ccc(C)cc3)o2)cc1 | 398 nM
Cc1ccc(S(=O)(=O)N(Cc2nnc(Cc3ccc(C(F)(F)F)cc3)o2)c2cccc(Cl)c2C)cc1 | 158 nM
Cc1ccc(S(=O)(=O)N(Cc2nnc(Cc3ccccc3Cl)o2)c2cccc(Cl)c2C)cc1 | 398 nM
Cc1ccc(S(=O)(=O)N(Cc2nnc(Cc3cccc(Cl)c3)o2)c2cccc(Cl)c2C)cc1 | 2000 nM
Cc1ccc(S(=O)(=O)N(Cc2nnc(Cc3c(Cl)cccc3Cl)o2)c2cccc(Cl)c2C)cc1 | 501 nM
Cc1ccc(S(=O)(=O)N(Cc2nnc(Cc3ccc(Cl)cc3Cl)o2)c2cccc(Cl)c2C)cc1 | 1000 nM
COc1ccc(Nc2nnc(CN(c3cccc(Cl)c3Cl)S(=O)(=O)c3ccc(C(F)(F)F)cc3)o2)cc1 | 63.1 nM
COc1ccc(Cc2nnc(CN(c3cccc(Cl)c3Cl)S(=O)(=O)c3ccc(Cl)cc3)o2)cc1 | 63.1 nM
CCc1ccccc1N(Cc1nnc(COc2ccc(OC)cc2)o1)S(=O)(=O)c1ccc(C)cc1 | 126 nM
CCc1ccccc1N(Cc1nnc(CNc2ccc(OC)cc2)o1)S(=O)(=O)c1ccc(C)cc1 | 794 nM
CCOc1ccc(Cc2nnc(CN(c3cccc(Cl)c3Cl)S(=O)(=O)c3ccc(C(F)(F)F)cc3)o2)cc1 | 6.31 nM
COc1ccc(NCc2nnc(CN(c3cccc(Cl)c3C)S(=O)(=O)c3ccc(C)cc3)o2)cc1 | 79.4 nM
COc1ccc(Nc2nnc(CN(c3cccc(Cl)c3C)S(=O)(=O)c3ccc(C)cc3)o2)cc1 | 79.4 nM
Cc1ccc(S(=O)(=O)N(Cc2nnc(Cc3ccccc3F)o2)c2cccc(Cl)c2C)cc1 | 631 nM
CCc1ccccc1N(Cc1nnc(Oc2ccc(OC)cc2)o1)S(=O)(=O)c1ccc(C)cc1 | 100 nM
COc1ccc(Nc2nnc(CN(c3cccc(Cl)c3Cl)S(=O)(=O)c3ccc(C)cc3)o2)cc1 | 50.1 nM
Cc1ccc(S(=O)(=O)N(Cc2nnc(Cc3ccc(F)cc3)o2)c2cccc(Cl)c2C)cc1 | 501 nM
COc1ccc(Cc2nnc(CN(c3cccc(Cl)c3C)S(=O)(=O)c3ccc(C)cc3)o2)cc1 | 39.8 nM
COc1ccc(Cc2nnc(CN(c3cccc(Cl)c3Cl)S(=O)(=O)c3ccc(C)cc3)o2)cc1 | 39.8 nM
Cc1ccc(S(=O)(=O)N(Cc2nnc(Cc3cccc(F)c3)o2)c2cccc(Cl)c2C)cc1 | 501 nM
CCc1ccccc1N(Cc1nnc(Cc2ccc(Cl)cc2)o1)S(=O)(=O)c1ccc(C)cc1 | 316 nM
Cc1ccc(S(=O)(=O)N(Cc2nnc(Cc3ccc(N(C)C)cc3)o2)c2cccc(Cl)c2C)cc1 | 20 nM
CCOc1ccc(Cc2nnc(CN(c3cccc(Cl)c3Cl)S(=O)(=O)c3ccc(C)cc3)o2)cc1 | 31.6 nM
